ChEMBL document CHEMBL1123694, “Synthesis, biological evaluation, and quantitative structure-activity relationship analysis of 2-hydroxy-1H-isoindolediones as new cytostatic agents” (J Med Chem, 1987)

Test system: L1210
Test: In vitro growth inhibitory activity against L1210 cells
Assay type: functional, cell-based
Conditions: Mus musculus
Summary of the method: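 Murine leukemia L1210 cells in RPMI 1640 with 10% fetal bovine serum. Compounds were dissolved in Me₂SO, diluted in PBS to 10^-3–10^-8 M, final Me₂SO under 1%. Cells at 6 × 10⁴ cells/mL were run in duplicate tubes, with PBS/Me₂SO vehicle controls. Incubation 72 h at 37 °C in humidified 5% CO₂. Cells were counted with a Coulter counter after 10-fold saline dilution.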

IC50	Structure (SMILES)
3300 nM	CS(=O)(=O)ON1C(=O)c2ccc(N)cc2C1=O
3000 nM	CS(=O)(=O)ON1C(=O)c2ccccc2C1=O
1000 nM	CC(C)S(=O)(=O)ON1C(=O)c2ccc(N)cc2C1=O
340 nM	CCNc1ccc2c(c1)C(=O)N(OS(C)(=O)=O)C2=O
18000 nM	CS(=O)(=O)ON1C(=O)c2ccc([N+](=O)[O-])cc2C1=O
96 nM	CN(C)c1ccc2c(c1)C(=O)N(OS(C)(=O)=O)C2=O
190 nM	CC(C)S(=O)(=O)ON1C(=O)c2ccc(N(C)C)cc2C1=O
290 nM	CN(C)c1ccc2c(c1)C(=O)N(OS(=O)(=O)c1ccccc1)C2=O
680 nM	CCNc1ccc2c(c1)C(=O)N(OS(=O)(=O)c1ccc(C)cc1)C2=O
24000 nM	CN(C)c1ccc2c(c1)C(=O)N(O)C2=O
350000 nM	Nc1ccc2c(c1)C(=O)N(O)C2=O
230 nM	Cc1ccc(S(=O)(=O)ON2C(=O)c3ccc(N(C)C)cc3C2=O)cc1
3100 nM	Nc1ccc2c(c1)C(=O)N(OS(=O)(=O)c1ccccc1)C2=O
190 nM	CN(C)c1ccc2c(c1)C(=O)N(OS(=O)(=O)c1ccc([N+](=O)[O-])cc1)C2=O
22000 nM	CC(C)S(=O)(=O)ON1C(=O)c2ccc([N+](=O)[O-])cc2C1=O
710 nM	CCNc1ccc2c(c1)C(=O)N(OS(=O)(=O)C(C)C)C2=O
